Bioassay records: PubChem, several laboratories
A selection: hits, their analogues and other compounds. The true share with any hit is near 4.7%.
MT1-MMP act inh – blockers of MT1-MMP proenzyme processing, primary screen, HT1080 RFP-PRO-GFP cells, GFP/RFP fluorescence; Matrix metalloproteinase-14 (Homo sapiens), P50281; GFP/RFP ratio fluorescence, overnight; percent of plate control window, DMSO zero; GFP/RFP ratio change, % at 20 µM; 360,000 compounds, 0.061% hits;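 active = GFP/RFP ratio change of at least 30% with cell ATP level not reduced by more than half and red fluorescence within 50% of control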
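Assay system: HT1080 RFP-PRO-GFP cells | Dosing: 20 µM single dose, 1% DMSO | Incubation: Cells overnight before dosing, compound overnight, 37 °C, 5% CO2 | Evaluation: GFP/RFP fluorescence ratio | Control set: DMSO-only wells and HT1080 RFP-L50D-GFP cell wells as references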
ADAM10 inh – human ADAM10 inhibitors, primary screen, biochemical, QFRET, HTS; Disintegrin and metalloproteinase domain-containing protein 10 (Homo sapiens), O14672; recombinant ADAM10, EDANS/DABCYL FRET peptide cleavage, 3 h; inhibition, % at 7 µM; 370,000 compounds, 0.62% hits; AID 720582, 2013;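 active = inhibition above a per-campaign cutoff equal to the mean of compounds falling between control-based bounds plus 3 SD, cut at about 20% in these data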;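 note: 0% = DMSO wells while the 100% control is not disclosed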
Target sequence (O14672 214-748 limits assumed): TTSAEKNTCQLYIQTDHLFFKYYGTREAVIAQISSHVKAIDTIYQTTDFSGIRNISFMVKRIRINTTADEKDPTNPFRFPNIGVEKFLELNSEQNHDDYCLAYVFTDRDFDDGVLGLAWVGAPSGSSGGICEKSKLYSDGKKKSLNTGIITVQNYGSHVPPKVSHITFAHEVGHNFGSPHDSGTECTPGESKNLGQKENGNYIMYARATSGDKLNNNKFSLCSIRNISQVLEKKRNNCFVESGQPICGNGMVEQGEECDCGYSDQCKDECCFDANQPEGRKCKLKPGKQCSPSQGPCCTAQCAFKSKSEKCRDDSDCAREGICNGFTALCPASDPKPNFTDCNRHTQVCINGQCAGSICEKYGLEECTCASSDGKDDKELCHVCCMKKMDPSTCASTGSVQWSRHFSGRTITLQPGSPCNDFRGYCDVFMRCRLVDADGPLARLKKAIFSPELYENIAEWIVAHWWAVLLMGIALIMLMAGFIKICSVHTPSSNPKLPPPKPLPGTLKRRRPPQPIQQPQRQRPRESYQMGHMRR
ADAM17 inh – ADAM17 inhibitors, primary screen, biochemical, QFRET; inhibition, % at 6.95 µM; AID 720648, 2013; recombinant ADAM17, EDANS/DABCYL FRET peptide cleavage; 370,000 compounds, 0.83% hits; Disintegrin and metalloproteinase domain-containing protein 17 (Homo sapiens), P78536;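 active = inhibition above the mean of compounds lying between control limits plus 3 SD, set per campaign, cut at about 8.5% in these data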;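 note: 0% = DMSO-only wells as the low control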
SKN-1 inh – suppressors of acrylamide-induced Pgst-4::GFP reporter in worms, primary screen, SKN-1 inhibitor project, whole organism, uHTS, GFP/RFP fluorescence ratio, strain VP596 | C. elegans VP596 Pgst-4::GFP/RFP ratio, 24 h | inhibition, % at 21.8 µM | 360,000 compounds, 0.49% hits;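 active = interference check ratio from 0.5 to 1.5 plus GFP to RFP signal ratio inhibition reaching or exceeding a fixed threshold, cut at about 30% in these data, passing the limit was not always enough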
NR3A LBD binder – binders of NR3A ligand-binding domain, primary screen, biophysical, differential scanning fluorimetry, uHTS | Glutamate receptor ionotropic, NMDA 3A (GRIN3A) ligand-binding domain | NR3A LBD differential scanning fluorimetry, Tm shift; 0% = protein alone, 100% = glycine-bound protein | Tm shift relative to glycine control, % at 25 µM | 340,000 compounds, 2.5% hits | AID 1259313, 2017;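 active = melting temperature shift of at least 10% of the positive control shift, at one fixed dose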
MPTP inh – mitochondrial permeability transition pore inhibitors, primary screen, biochemical, isolated mouse mitochondria, absorbance; inhibition, % at 10 µM; Ca2+ swelling absorbance, 30 min; 360,000 compounds, 1.4% hits;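 active = inhibition of 50% or more, scaled per plate between neutral and stimulator controls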;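 note: 0% = DMSO wells given calcium and 100% = 1 mM EGTA wells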
MPTP counter – fluorescence retest of MPTP screen hits in isolated mitochondria, single concentration; shares compounds with MPTP inh; membrane potential, Rhodamine 123 fluorescence; inhibition, % at 10 µM; 5,000 compounds, 78% hits; AID 624504, 2012; in the data active = inhibition above about 22%;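 note: 0% = DMSO vehicle and 100% = positive control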
MPTP swell DR – mitochondrial permeability transition pore inhibitors, dose response, biochemical, absorbance, uHTS hits. isolated mitochondria swelling. 780 compounds, 58% hits. IC50, µM. shares compounds with MPTP inh; in the data active = IC50 below about 20 µM
MPTP counter DR – fluorescent counter-screen in isolated mitochondria, dose response, counter-screen for MPTP inhibitor project, biochemical, fluorescence, uHTS hits; shares compounds with MPTP inh; isolated mitochondria counterscreen, fluorescence read-out; IC50, µM; 780 compounds, 49% hits; AID 651564, 2012; in the data active = IC50 below about 80 µM
* marks the source's active call; other numbers are inactive results; i = inactive; · = no result given.

SMILES	MT1-MMP act inh	ADAM10 inh	ADAM17 inh	SKN-1 inh	NR3A LBD binder	MPTP inh	MPTP counter	others
N#C/C(=C\c1ccc(Sc2nc3ccccc3[nH]2)o1)c1ccccc1	-5	8	5	2	0	93*	84*
COc1ccc(-c2ccc(C(=O)NCC(C)C)c3occc23)c(C)c1	-2	-97	-31	11	·	0	·
Clc1ccc(NC2(c3nnnn3C3CCCCC3)CCCCC2)cc1	-5	-5	-5	5	-8	91*	91*
CCCCCCCCCCCC1N=C(N)NC(CCCO)=C1C(=O)OC (configuration not stated)	-8	-9	1	-9	0	79*	2
CC(C)Cc1cc(C(=O)N2CCCC(CO)(Cc3ccc(F)cc3F)C2)n[nH]1 (configuration not stated)	3	-1	2	12	2	0	·
Cc1ccccc1Cc1c(C)nc2nc(SCC(=O)NCCCN3CCCC3)nn2c1C	5	-4	-1	8	-3	-2	·
CCc1ccccc1NC(=O)Nc1cc(F)ccc1F	2	5	-1	17	-8	58*	88*
O=C(NNC(=S)Nc1ccc(Cl)cc1Cl)c1ccc(N2CCOCC2)c([N+](=O)[O-])c1	3	7	4	-3	24*	98*	63*
CCOC(=O)/C(=C/c1ccc(N2CCC(c3ccccc3)=N2)cc1)C(C)=O	-63	·	·	19	-4	5	·
O=C(Nc1ccc(C(F)(F)F)cc1)c1ccc2nc[nH]c2c1	4	2	1	6	6	80*	93*
O=C(Nn1c(C2CCCCC2)nc2ccccc2c1=O)c1cc(Cl)ccc1[N+](=O)[O-]	-4	3	1	10	-4	8	·
Cc1nn(C)cc1CNC(=O)c1cccc(Br)c1	-2	8	-3	-6	0	1	·
Cc1cc(C)c2nc(SCCc3ccccc3)nc(C)c2c1	3	11	2	12	2	71*	-6	MPTP swell DR=i;MPTP counter DR=>80
c1ccc(CNc2ncnc3ccccc23)cc1	-4	4	4	25	-2	84*	59*
CC(C)(C)c1ccc(C2CC2C(=O)N/N=C\c2ccc[nH]2)cc1 (configuration not stated)	-42	1	-2	-3	-3	105*	98*
O=C(NNC1=C(C(=O)C(F)(F)F)CCC1)c1ccc(Cl)cc1	9	-5	0	-3	-27	92*	77*
CCOc1ccccc1/C=N/NC(=O)Cc1csc(Nc2cccc(C(F)(F)F)c2)n1	2	9	7	19	7	-12	·
Cc1cc(C)cc(NC(=O)C(Sc2nnc(C)c(=O)[nH]2)c2ccccc2)c1 (configuration not stated)	1	6	2	-1	1	1	·
CCN1C(=O)C(CC(=O)Nc2ccc(F)cc2)N(CCc2ccc(OC)cc2)C1=S (configuration not stated)	3	8	3	-8	-2	0	·
O=C(Nc1cccc(O)c1)c1ccc(C(F)(F)F)cc1	6	-14	-2	1	-1	1	·
CCOC(=O)c1csc(NC(=O)Nc2cccc(Cl)c2)n1	-5	6	0	11	0	97*	84*
COc1ccc(/C=N/Nc2ccc(C(=O)O)cc2)c(OC)c1OC	7	-9	-7	-6	1	2	·
Cc1cc(C)nc(NC(=O)Cc2ccc(Cl)cc2)c1	-12	0	-2	12	3	-1	·
COC(=O)[C@]12C[C@H](CC(=O)NCC34CC5CC(CC(C5)C3)C4)C(=O)N(Cc3ccc4c(c3)OCO4)C1=C[C@H](C(C)C)O[C@@H]2C1CC1	·	8	0	·	·	·	·
CCc1c(C(=O)Nc2cc(C)cc(C)c2)[nH]c(C)c1C(C)=O	-2	-1	-6	2	-12	79*	84*
SMILES	MT1-MMP act inh	ADAM10 inh	ADAM17 inh	SKN-1 inh	NR3A LBD binder	MPTP inh	MPTP counter	others
Cc1[nH]c2ccccc2c1/C=N/NC(=O)c1cccc([N+](=O)[O-])c1	0	-1	-3	1	-3	-1	·
COc1ccc(NC(=O)c2cc(-c3cc(C)cc(C)c3O)n[nH]2)cc1Cl	-5	9	-3	8	36*	95*	63*
CC(C)CN1C(=O)c2ccc(C(=O)Nc3ccncc3)cc2C1=O	6	-4	-5	8	0	60*	70*
O=[N+]([O-])c1ccc(N=Nc2ccc(O)c3ccccc23)cc1	-14	·	·	1	20*	98*	79*
CC1(C)C(=O)OC(c2cc(Br)ccc2O)C(C)(C)C1=O (configuration not stated)	3	6	7	7	-13	82*	89*
O=C(Nc1ccccc1)OCCOc1ccccc1	1	-5	-2	-20	-11	-2	·
Cc1ccc(Cn2ncc3c(N4CCCC4)ncnc32)cc1	-4	0	0	-14	0	62*	1	MPTP swell DR=>100;MPTP counter DR=>80
CCCCSc1nnc(-c2ccc(NC(C)=O)cc2)n1C	1	-5	0	4	0	-3	·
Cc1cc(SCC(=O)N/N=C/c2ccc(O)c(O)c2O)c(C)cc1Br	-19	14	2	16	25*	92*	57*
Cc1ccc(NC(=S)NCCSc2ccc(Cl)cc2)cc1	0	10	4	-3	18*	100*	99*
O=C1CCCCC1C(Nc1ccc(Br)cc1)c1ccccc1 (configuration not stated)	7	13	4	-7	-8	1	·
CCc1c(C)[nH]n(-c2nc(-c3ccccc3)cs2)c1=O	1	10	-3	6	-2	1	·
OCCNCCCCCOc1ccc(F)cc1	-3	5	2	7	0	0	·
